ChEMBL document CHEMBL4350958, “Rational Design of Short Peptide Variants by Using Kunitzin-RE, an Amphibian-Derived Bioactivity Peptide, for Acquired Potent Broad-Spectrum Antimicrobial and Improved Therapeutic Potential of Commensalism Coinfection of Pathogens” (J Med Chem, 2019)
Converted amounts (≈) assume the structure as drawn. The source made the active and inactive calls. The calls are words filed in the database; no cut-off is given here.

Columns and labels:
Candida albicans [1] = experiment: (§1) Antifungal activity against Candida albicans cgmcc2.2086 infected in C57BL/6 mouse model of keratitis assessed as reduction in fungal hyphae extention into corneal stroma at 1 mg/ml administered as topical eye drop every 5 mins for first 4 hrs and every 30 mins for next 7 hrs measured post-last dose by periodic acid schiff staining-based histological analysis; type: functional, organism-based
Candida tropicalis [2] = experiment: Antifungal activity against Candida tropicalis cgmcc2.1975 measured after 48 hrs by broth microdilution method; type: functional; conditions: cgmcc2.1975, 48 h
Method in brief: (§2)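 Modified CLSI M27-A2 microdilution. Yeast colonies were diluted in MOPS-buffered RPMI 1640 to a final (0.5–1) × 10^3 CFU mL−1 and mixed with an equal volume of peptide serially diluted in 0.2% BSA. After 48 h at 28 °C, MIC was read at A492 as the lowest concentration inhibiting 95% of growth. At least three independent experiments, each with three technical replicates.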

Candida albicans [3] = experiment: as §1, with “colonies in eyeballs” for “hyphae extention into corneal stroma”, “agar plate method relative to control” for “periodic acid schiff staining-based histological analysis”; type: functional; set-up: scale not given: the % may be the effect or the level left
Candida albicans [4] = experiment: Antifungal activity against Candida albicans cgmcc2.2086 infected in C57BL/6 mouse model of keratitis assessed as appearance of transparent irises at 1 mg/ml administered as topical eye drop every 5 mins for first 4 hrs and every 30 mins for next 7 hrs measured post-last dose; type: functional, organism-based
Candida albicans [5] = experiment: Antifungal activity against Candida albicans cgmcc2.2086 infected in C57BL/6 mouse model of keratitis assessed as reduction in clinical score at 1 mg/ml administered as topical eye drop every 5 mins for first 4 hrs and every 30 mins for next 7 hrs measured post-last dose; type: functional, organism-based
Candida albicans [6] = experiment: Antifungal activity against Candida albicans cgmcc2.2086 infected in C57BL/6 mouse model of keratitis assessed as appearance of transparent corneas at 1 mg/ml administered as topical eye drop every 5 mins for first 4 hrs and every 30 mins for next 7 hrs measured post-last dose; type: functional, organism-based
Candida parapsilosis [7] = experiment: Antifungal activity against Candida parapsilosis cgmcc2.3989 measured after 48 hrs by broth microdilution method; type: functional; conditions: Lodderomyces parapsilosis, cgmcc2.3989, 48 h; method in brief: as §2
Candida tropicalis [8] = experiment: Fungicidal activity against Candida tropicalis cgmcc2.1975 incubated for 48 hrs followed by replating on YM agar plate and measured after 48 hrs; type: functional
Method in brief: (§3)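 Yeast diluted in MOPS-buffered RPMI 1640 to (0.5–1) × 10^3 CFU/mL (CLSI M27-A2, modified) and mixed 1:1 with peptide serially diluted in 0.2% BSA. After 48 h at 28 °C, 50 μL per well was plated on YM agar and incubated 48 h at 28 °C. MFC taken as the lowest concentration killing ≥99.9% of cells. Three or more independent experiments, triplicate wells.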

Candida albicans [9] = experiment: Antifungal activity against Candida albicans cgmcc2.2086 measured after 48 hrs by broth microdilution method; type: functional; conditions: cgmcc2.2086, 48 h; method in brief: as §2
Candida albicans [10] = experiment: Fungicidal activity against Candida albicans cgmcc2.2086 incubated for 48 hrs followed by replating on YM agar plate and measured after 48 hrs; type: functional; method in brief: as §3
Candida albicans [11] = experiment: as §1, with “infiltration” for “extention”; type: functional, organism-based
Candida parapsilosis [12] = experiment: Fungicidal activity against Candida parapsilosis cgmcc2.3989 incubated for 48 hrs followed by replating on YM agar plate and measured after 48 hrs; type: functional; method in brief: as §3

With `C[C@@H]1[C@H](O)[C@@H](C)/C=C/C=C/C=C/C=C/C=C/C=C/C=C/[C@H](O[C@@H]2O[C@H](C)[C@@H](O)[C@H](N)[C@@H]2O)C[C@@H]2O[C@](O)(C[C@@H](O)C[C@@H](O)[C@H](O)CC[C@@H](O)C[C@@H](O)CC(=O)O[C@H]1C)C[C@H](O)[C@H]2C(=O)O` [AMPHOTERICIN B] the Activity (Candida albicans [1]) was “Active”, the MIC95 (Candida tropicalis [2]) was 1 µM (≈ 0.924 µg/mL) and the Activity (Candida albicans [3]) was “<=80%”. The Activity (Candida albicans [4]) was “Active”, the Activity (Candida albicans [5]) was “Active” and the Activity (Candida albicans [6]) was “Active”. The MIC95 (Candida parapsilosis [7]) was 2 µM (≈ 1.85 µg/mL), the “MFC<=99.9” value (Candida tropicalis [8]) was 2 µM (≈ 1.85 µg/mL) and the MIC95 (Candida albicans [9]) was 1 µM (≈ 0.924 µg/mL). For the same compound, the “MFC<=99.9” value (Candida albicans [10]) was 2 µM (≈ 1.85 µg/mL), the Activity (Candida albicans [11]) was “Active” and the “MFC<=99.9” value (Candida parapsilosis [12]) was 4 µM (≈ 3.7 µg/mL).
